Measured values reported in ChEMBL document CHEMBL1765030, “Discovery and preclinical evaluation of a novel class of cytotoxic propynoic acid carbamoyl methyl amides (PACMAs)” (J Med Chem, 2011).
Active and inactive are the calls of the source. No cut-off for these calls is given here.

Legend:
HCT-116 [1] = assay: Cytotoxicity against p53 deficient human HCT116 cells […] after 72 hrs by MTT assay; assay type: functional, cell-based; details: HCT-116, 72 h
In short: (§1)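 Cells were attached overnight, then continuously exposed to drug for 72 h. MTT (0.5 mg/mL final) was added for 4 h at 37 °C, formazan dissolved in DMSO, and A570 read; all in triplicate. IC50 came from log(concentration) vs % cells killed. Media: RPMI-1640 for HT29, HCT116 p53+/+ and p53−/−, and HEY; DMEM for MDA-MB-435 and UMUC3; all with 10% FBS, 37 °C, 5% CO₂.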

MDA-MB-435 [2] = assay: Induction of apoptosis in human MDA-MB-435 cells assessed as pre-necrotic cells at 10 uM after 24 hrs using by annexin V and propidium iodide staining by flow cytometry relative to control; assay type: functional
In short: (§2)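 Treatment was 10 μM for 24 and 48 h, with an untreated 48 h control run in parallel. Floating and adherent cells were pooled and stained with annexin V-FITC/propidium iodide, then read by flow cytometry (FITC and PE channels). Quadrants: annexin−/PI− viable; annexin+/PI− early apoptotic; annexin+/PI+ late apoptotic; lower right necrotic/debris.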

[3] = Octanol-water distribution coefficient, log P of the compound; assay type: physicochemical
MDA-MB-435 [4] = assay: Cell cycle arrest in human MDA-MB-435 cells assessed as accumulation at G0/G1 phase at 5 uM after 12 hrs using propidium iodide staining by flow cytometry (reference value: 50%); assay type: functional
NCI/ADR-RES = assay: Cytotoxicity against human NCI/ADR-RES cells after 72 hrs by MTT assay; assay type: functional, cell-based
MDA-MB-435 [5] = assay: Induction of apoptosis in human MDA-MB-435 cells assessed as viable cells at 10 uM after 48 hrs using by annexin V and propidium iodide staining by flow cytometry relative to control; assay type: functional; details: MDA-MB-435, 48 h, read-out: Activity; in short: as §2
MDA-MB-435 [6] = assay: Induction of apoptosis in human MDA-MB-435 cells assessed as pre-necrotic cells at 10 uM after 48 hrs using by annexin V and propidium iodide staining by flow cytometry relative to control; assay type: functional; in short: as §2
MDA-MB-435 [7] = assay: Induction of apoptosis in human MDA-MB-435 cells assessed as apoptotic cells at 10 uM after 48 hrs using by annexin V and propidium iodide staining by flow cytometry relative to control; assay type: functional; in short: as §2
UMUC3 = assay: Cytotoxicity against human UM-UC-3 cells after 72 hrs by MTT assay; assay type: functional, cell-based; details: UMUC3, 72 h; in short: as §1
HEY = assay: Cytotoxicity against human HEY cells after 72 hrs by MTT assay; assay type: functional, cell-based; in short: as §1
MDA-MB-435 [8] = assay: Induction of apoptosis in human MDA-MB-435 cells assessed as necrotic cells at 10 uM after 48 hrs using by annexin V and propidium iodide staining by flow cytometry relative to control; assay type: functional; in short: as §2
[9] = Elimination rate constant in mouse at 24 mg/kg, ip; assay type: ADME, organism-based; set-up: dose 24 mg/kg, route intraperitoneal; details: in vivo
In short: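 Mice received a single 24 mg/kg i.p. injection, with two mice per time point. Blood was drawn into heparinized syringes at set times between 0.5 and 24 h, and plasma was separated by centrifugation and stored at −80 °C. Plasma drug was quantified by validated LC-MS (lowest quantification level 1 ng/mL), and parameters were derived by noncompartmental analysis.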

MDA-MB-435 [10] = assay: Induction of apoptosis in human MDA-MB-435 cells assessed as viable cells at 10 uM after 24 hrs using by annexin V and propidium iodide staining by flow cytometry relative to control; assay type: functional; details: MDA-MB-435, 24 h, read-out: Activity; in short: as §2
MDA-MB-435 [11] = assay: Induction of apoptosis in human MDA-MB-435 cells assessed as apoptotic cells at 10 uM after 24 hrs using by annexin V and propidium iodide staining by flow cytometry relative to control; assay type: functional; in short: as §2
MDA-MB-435 [12] = assay: Cell cycle arrest in human MDA-MB-435 cells assessed as accumulation at G2/M phase at 5 uM after 24 hrs using propidium iodide staining by flow cytometry (reference value: 9%); assay type: functional
MDA-MB-435 [13] = assay: Cell cycle arrest in human MDA-MB-435 cells assessed as accumulation at G0/G1 phase at 5 uM after 24 hrs using propidium iodide staining by flow cytometry (reference value: 50%); assay type: functional
MDA-MB-435 [14] = assay: Cell cycle arrest in human MDA-MB-435 cells assessed as accumulation at S phase at 5 uM after 6 hrs using propidium iodide staining by flow cytometry (reference value: 41%); assay type: functional
MDA-MB-435 [15] = assay: Cell cycle arrest in human MDA-MB-435 cells assessed as accumulation at G2/M phase at 5 uM after 6 hrs using propidium iodide staining by flow cytometry (reference value: 9%); assay type: functional
MDA-MB-435 [16] = assay: Induction of apoptosis in human MDA-MB-435 cells assessed as necrotic cells at 10 uM after 24 hrs using by annexin V and propidium iodide staining by flow cytometry relative to control; assay type: functional; in short: as §2
5637 = assay: Cytotoxicity against human 5637 cells after 72 hrs by MTT assay; assay type: functional, cell-based; details: Homo sapiens, 5637, 72 h
MDA-MB-435 [17] = assay: Cytotoxicity against human MDA-MB-435 cells at 1 uM after 24 hrs using crystal violet staining by colony formation assay; assay type: functional, cell-based
In short: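 Cells were plated at 1000 per well, attached overnight, and exposed to 1 μM for 24 h. They were then washed and grown in fresh medium for 8–10 days until colonies formed, fixed in 1% glutaraldehyde for 30 min, and stained with 2% crystal violet for 30 min. Vehicle was DMSO.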

MDA-MB-435 [18] = assay: Cell cycle arrest in human MDA-MB-435 cells assessed as accumulation at S phase at 5 uM after 24 hrs using propidium iodide staining by flow cytometry (reference value: 41%); assay type: functional
MDA-MB-435 [19] = assay: Cell cycle arrest in human MDA-MB-435 cells assessed as accumulation at G0/G1 phase at 5 uM after 6 hrs using propidium iodide staining by flow cytometry (reference value: 50%); assay type: functional
MDA-MB-435 [20] = assay: Increase of mitochondrial superoxide accumulation in human MDA-MB-435 cells at IC50 to 3 times IC50 after 24 hrs by flow cytometry; assay type: functional, cell-based
In short: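 Cells were drug-treated at two concentrations for 24 h, then loaded with 5 μM MitoSOX Red for 10 min at 37 °C and washed three times in HBSS. Cells were either viewed by fluorescence microscopy or trypsinized, washed twice in HBSS and read by flow cytometry; untreated cells served as control.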

HCT-116 [21] = assay: Cytotoxicity against human HCT116 cells […] after 72 hrs by MTT assay; assay type: functional, cell-based; details: HCT-116, 72 h; in short: as §1
HT-29 = assay: Cytotoxicity against human HT-29 cells after 72 hrs by MTT assay; assay type: functional, cell-based; details: HT-29, 72 h; in short: as §1
MDA-MB-435 [22] = assay: Cell cycle arrest in human MDA-MB-435 cells assessed as accumulation at G2/M phase at 5 uM after 12 hrs using propidium iodide staining by flow cytometry (reference value: 9%); assay type: functional
MDA-MB-435 [23] = assay: Cytotoxicity against human MDA-MB-435 cells after 72 hrs by MTT assay; assay type: functional, cell-based; details: MDA-MB-435, 72 h; in short: as §1
MDA-MB-435 [24] = assay: Cell cycle arrest in human MDA-MB-435 cells assessed as accumulation at S phase at 5 uM after 12 hrs using propidium iodide staining by flow cytometry (reference value: 41%); assay type: functional
MDA-MB-435 [25] = assay: Antitumor activity against human MDA-MB-435 cells xenografted in athymic nude mouse assessed as reduction of tumor burden at 10 mg/kg, ip for 9 days followed by 20 mg/kg, ip for 5 days followed by 40 mg/kg, ip for 12 days; assay type: functional, organism-based
In short: (§3)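 Athymic nude mice were inoculated s.c. on the rear flank with 1.5 × 10⁶ log-phase MDA-MB-435 cells. At ~100 mm³ average tumor volume, mice were randomized (n = 8) to vehicle (10% DMSO/90% sesame oil) or drug, given i.p. once daily, dosed by group mean body weight. Caliper tumor measurements were taken twice weekly, volume = d²×D/2; mice were followed 17 days after dosing ended, with body weight monitored.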

Mus musculus [26] = assay: Toxicity in human MDA-MB-435 cells xenografted athymic nude mouse assessed as histological changes in organ at 10 mg/kg, ip for 9 days followed by 20 mg/kg, ip for 5 days followed by 40 mg/kg, ip for 12 days; assay type: organism-based; details: in vivo
Mus musculus [27] = assay: Toxicity in human MDA-MB-435 cells xenografted athymic nude mouse assessed as change in doy weight at 10 mg/kg, ip for 9 days followed by 20 mg/kg, ip for 5 days followed by 40 mg/kg, ip for 12 days; assay type: organism-based; details: in vivo; in short: as §3
MDA-MB-435 [28] = assay: Induction of apoptosis in human MDA-MB-435 cells assessed as up-regulation of p53 protein expression at 1 uM after 24 to 72 hrs by Western blotting; assay type: functional, cell-based
In short: (§4)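 Cells were treated with 1 μM for 24–72 h and lysed in 50 mM Tris-HCl pH 7.5, 150 mM NaCl, 1% NP-40. Equal protein (BCA) was run on 10% tris-glycine SDS-PAGE and blotted to nitrocellulose. Membranes were blocked in 5% BSA/PBS for 1 h, probed overnight at 4 °C with anti-p53 or anti-caspase-9 (plus tubulin/GAPDH antibodies), and detected by HRP secondary with ECL imaging.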

MDA-MB-435 [29] = assay: Induction of apoptosis in human MDA-MB-435 cells assessed as decrease of caspase 9 protein expression at 1 uM after 24 to 72 hrs by Western blotting relative to control; assay type: functional; in short: as §4

SMILES: C#CC(=O)N(c1ccc(-n2cnnn2)c(C)c1)C(C(=O)NC1CCCC1)c1ccccc1F (configuration not stated)
- IC50 (HCT-116 [1]): 5.5 µM
- Activity (MDA-MB-435 [2]): 6%
- logP [3]: 3.91
- Activity (MDA-MB-435 [4]): 36%
- IC50 (NCI/ADR-RES): 1 µM
- viability at 10 µM (MDA-MB-435 [5]): 11%
- Activity (MDA-MB-435 [6]): 24%
- Activity (MDA-MB-435 [7]): 3%
- IC50 (UMUC3): 6.3 µM
- IC50 (HEY): 1.5 µM
- Activity (MDA-MB-435 [8]): 62%
- k el [9]: 5.72e-05 s⁻¹
- viability at 10 µM (MDA-MB-435 [10]): 66%
- Activity (MDA-MB-435 [11]): 1%
- Activity (MDA-MB-435 [12]): 16%
- Activity (MDA-MB-435 [13]): 33%
- Activity (MDA-MB-435 [14]): 51%
- Activity (MDA-MB-435 [15]): 9%
- Activity (MDA-MB-435 [16]): 27%
- IC50 5637: 0.7 µM
- Activity (MDA-MB-435 [17]): Active
- Activity (MDA-MB-435 [18]): 51%
- Activity (MDA-MB-435 [19]): 40%
- Activity (MDA-MB-435 [20]): Active
- IC50 (HCT-116 [21]): 6.3 µM
- IC50 (HT-29): 1.8 µM
- Activity (MDA-MB-435 [22]): 13%
- IC50 (MDA-MB-435 [23]): 1.4 µM
- Activity (MDA-MB-435 [24]): 51%

SMILES: C#CC(=O)N(c1cccc(C(F)(F)F)c1)C(C(=O)NC1CCCC1)c1cccc(OC)c1 (configuration not stated)
- IC50 (HCT-116 [1]): 8.8 µM
- Activity (MDA-MB-435 [2]): 2%
- logP [3]: 3.7
- Activity (MDA-MB-435 [25]): Active
- IC50 (NCI/ADR-RES): 0.2 µM
- viability at 10 µM (MDA-MB-435 [5]): 52%
- Activity (MDA-MB-435 [6]): 10%
- Activity (MDA-MB-435 [7]): 1%
- Activity (Mus musculus [26]): Non-toxic
- IC50 (UMUC3): > 20 µM
- IC50 (HEY): 5.2 µM
- Activity (MDA-MB-435 [8]): 37%
- viability at 10 µM (MDA-MB-435 [10]): 93%
- Activity (MDA-MB-435 [11]): 1%
- Activity (Mus musculus [27]): 29 g
- Activity (MDA-MB-435 [16]): 4%
- IC50 5637: 0.6 µM
- Activity (MDA-MB-435 [17]): Active
- Activity (MDA-MB-435 [20]): Active
- IC50 (HCT-116 [21]): > 10 µM
- IC50 (HT-29): 7.2 µM
- IC50 (MDA-MB-435 [23]): 6.3 µM

SMILES: C#CC(=O)N(c1cc(OC)cc(OC)c1)C(C(=O)NC1CCCCC1)c1ccc(OC)cc1 (configuration not stated)
- IC50 (HCT-116 [1]): 11 µM
- Activity (MDA-MB-435 [2]): 2%
- logP [3]: 2.54
- IC50 (NCI/ADR-RES): 0.3 µM
- viability at 10 µM (MDA-MB-435 [5]): 53%
- Activity (MDA-MB-435 [28]): Active
- Activity (MDA-MB-435 [6]): 9%
- Activity (MDA-MB-435 [7]): 3%
- IC50 (UMUC3): > 20 µM
- IC50 (HEY): 4.4 µM
- Activity (MDA-MB-435 [8]): 35%
- viability at 10 µM (MDA-MB-435 [10]): 95%
- Activity (MDA-MB-435 [11]): 1%
- Activity (MDA-MB-435 [16]): 2%
- IC50 5637: 2.2 µM
- Activity (MDA-MB-435 [17]): Active
- fold change (FC) (MDA-MB-435 [29]): 2
- Activity (MDA-MB-435 [20]): Active
- IC50 (HCT-116 [21]): 12.5 µM
- IC50 (HT-29): 6.3 µM
- IC50 (MDA-MB-435 [23]): 5.4 µM
